From ChEMBL document CHEMBL4270565, “Design, synthesis and antimicrobial evaluation of propylene-tethered ciprofloxacin-isatin hybrids” (Eur J Med Chem, 2018)
≈ marks a conversion by molar mass, not a printed value.

Columns and labels:
Proteus vulgaris = experiment: Antibacterial activity against Proteus vulgaris ATCC 29905 after 18 to 24 hrs by two-fold serial dilution method; assay type: functional
Outline: (§1)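 Agar two-fold dilution MIC. Compounds were dissolved in 0.1 N NaOH and water, then serially diluted in melted Mueller-Hinton agar, with top concentrations starting at 128. Plates were inoculated at about 10 cfu and incubated at 35 °C for 18–24 h. MIC was taken as the lowest concentration giving 90% inhibition of growth.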

Morganella morganii = experiment: Antibacterial activity against Morganella morganii ATCC 25830 after 18 to 24 hrs by two-fold serial dilution method; assay type: functional; outline: as §1
Serratia marcescens = experiment: Antibacterial activity against Serratia marcescens ATCC 21074 after 18 to 24 hrs by two-fold serial dilution method; assay type: functional; outline: as §1
[1] = test system: Acinetobacter calcoaceticus; experiment: Antibacterial activity against Acinetobacter calcoaceticus ATCC 19606 after 18 to 24 hrs by two-fold serial dilution method; assay type: functional; outline: as §1
Enterococcus faecalis [2] = experiment: Antibacterial activity against Enterococcus faecalis ATCC 29212 after 18 to 24 hrs by two-fold serial dilution method; assay type: functional; outline: as §1
Staphylococcus aureus [3] = experiment: Antibacterial activity against methicillin-sensitive Staphylococcus aureus ATCC 29213 after 18 to 24 hrs by two-fold serial dilution method; assay type: functional
Outline: (§2)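 Agar two-fold serial dilution in Mueller-Hinton agar. Strains came from the Chinese Center for Disease Control and Prevention. Compounds were dissolved in 0.1 N NaOH and water, then diluted in melted agar to final levels stepping down from 128. Plates were inoculated with bacterial cfu and incubated at 35 C for 18–24 h. MIC is the lowest concentration giving 90% growth inhibition.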

Escherichia coli [4] = experiment: Antibacterial activity against extended-spectrum beta-lactamase deficient Escherichia coli ATCC 25922 after 18 to 24 hrs by two-fold serial dilution method; assay type: functional; outline: as §1
Enterococcus faecium [5] = experiment: Antibacterial activity against Enterococcus faecium ATCC 700221 after 18 to 24 hrs by two-fold serial dilution method; assay type: functional; outline: as §1
Klebsiella pneumoniae [6] = experiment: Antibacterial activity against extended-spectrum beta-lactamase harboring Klebsiella pneumoniae ATCC 700603 after 18 to 24 hrs by two-fold serial dilution method; assay type: functional; outline: as §2
Citrobacter freundii = experiment: Antibacterial activity against extended-spectrum beta-lactamase harboring Citrobacter freundii ATCC 43864 after 18 to 24 hrs by two-fold serial dilution method; assay type: functional; outline: as §2
Staphylococcus aureus [7] = experiment: Antibacterial activity against methicillin-resistant Staphylococcus aureus ATCC 33591 after 18 to 24 hrs by two-fold serial dilution method; assay type: functional; outline: as §2
[8] = test system: Staphylococcus epidermidis; experiment: Antibacterial activity against methicillin-sensitive Staphylococcus epidermidis ATCC 12228 after 18 to 24 hrs by two-fold serial dilution method; assay type: functional; outline: as §1
Enterococcus faecium [9] = experiment: Antibacterial activity against Enterococcus faecium 13-7 after 18 to 24 hrs by two-fold serial dilution method; assay type: functional; outline: as §1
[10] = test system: Mycobacterium tuberculosis; experiment: Antimycobacterial activity against Mycobacterium tuberculosis H37Rv after 7 days; assay type: functional; conditions: 168 h
Outline: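 Rapid direct susceptibility test in 48-well plates. Two-fold dilutions of compound from DMSO stocks were mixed with an equal volume of bacterial suspension. Medium-only wells served as growth controls and water-only wells as no-growth controls. Plates were sealed and held at 37 C in a humid box, and controls were checked at 3 days. MIC (90% growth inhibition) was read visually by high-magnification observation of the cells and re-read at 7 days.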

[11] = Cytotoxicity against African green monkey Vero cells assessed as reduction in cell viability after 72 hrs by MTT assay; assay type: cell-based; conditions: chlorocebus sabaeus
Outline: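 VERO cells were kept in MEM with Earle's salts and 10% FBS at 37 °C, 5% CO2. They were seeded in 96-well plates and allowed to recover for 24 h. Cells were then exposed to compounds in DMSO over a series from 1000 down to 4 for 72 h. Viability was read by MTT, and CC50 was calculated by Bliss analysis.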

Enterococcus faecalis [12] = experiment: Antibacterial activity against Enterococcus faecalis ATCC 51299 after 18 to 24 hrs by two-fold serial dilution method; assay type: functional; outline: as §1
[13] = test system: Stenotrophomonas maltophilia; experiment: Antibacterial activity against Stenotrophomonas maltophilia ATCC 13636 after 18 to 24 hrs by two-fold serial dilution method; assay type: functional; outline: as §1
Enterobacter cloacae = experiment: Antibacterial activity against Enterobacter cloacae ATCC 43560 after 18 to 24 hrs by two-fold serial dilution method; assay type: functional
Klebsiella pneumoniae [14] = experiment: Antibacterial activity against extended-spectrum beta-lactamase deficient Klebsiella pneumoniae 15-2 after 18 to 24 hrs by two-fold serial dilution method; assay type: functional; outline: as §1
Escherichia coli [15] = experiment: Antibacterial activity against extended-spectrum beta-lactamase harboring Escherichia coli ATCC 35218 after 18 to 24 hrs by two-fold serial dilution method; assay type: functional; outline: as §2
Providencia rettgeri = experiment: Antibacterial activity against Providencia rettgeri ATCC 31052 after 18 to 24 hrs by two-fold serial dilution method; assay type: functional; outline: as §1
Pseudomonas aeruginosa = experiment: Antibacterial activity against Pseudomonas aeruginosa ATCC 27853 after 18 to 24 hrs by two-fold serial dilution method; assay type: functional; outline: as §1
Klebsiella aerogenes = experiment: Antibacterial activity against Enterobacter aerogenes ATCC 13048 after 18 to 24 hrs by two-fold serial dilution method; assay type: functional; outline: as §1
[16] = test system: Staphylococcus epidermidis; experiment: Antibacterial activity against methicillin-resistant Staphylococcus epidermidis 13-3 after 18 to 24 hrs by two-fold serial dilution method; assay type: functional; outline: as §2
Proteus mirabilis = experiment: Antibacterial activity against Proteus mirabilis 13-1 after 18 to 24 hrs by two-fold serial dilution method; assay type: functional; outline: as §1

| Structure (SMILES) | MIC90 (Proteus vulgaris) [µg/mL] | MIC90 (Morganella morganii) [µg/mL] | MIC90 (Serratia marcescens) [µg/mL] | MIC90 [1] [µg/mL] | MIC90 (Enterococcus faecalis [2]) [µg/mL] | MIC90 (Staphylococcus aureus [3]) [µg/mL] | MIC90 (Escherichia coli [4]) [µg/mL] | MIC90 (Enterococcus faecium [5]) [µg/mL] | MIC90 (Klebsiella pneumoniae [6]) [µg/mL] | MIC90 (Citrobacter freundii) [µg/mL] | MIC90 (Staphylococcus aureus [7]) [µg/mL] | MIC90 [8] [µg/mL] | MIC90 (Enterococcus faecium [9]) [µg/mL] | MIC90 [10] [µg/mL] | CC50 at 72 h [11] [µg/mL] | MIC90 (Enterococcus faecalis [12]) [µg/mL] | MIC90 [13] [µg/mL] | MIC90 (Enterobacter cloacae) [µg/mL] | MIC90 (Klebsiella pneumoniae [14]) [µg/mL] | MIC90 (Escherichia coli [15]) [µg/mL] | also measured |
| --- | --- | --- | --- | --- | --- | --- | --- | --- | --- | --- | --- | --- | --- | --- | --- | --- | --- | --- | --- | --- | --- |
| CCO/N=C1\C(=O)N(CCCN2CCN(c3cc4c(cc3F)c(=O)c(C(=O)O)cn4C3CC3)CC2)c2ccc(C)cc21 | ≤ 0.03 | ≤ 0.03 | 0.06 (≈ 0.104 µM) | 0.5 (≈ 0.869 µM) | 0.5 (≈ 0.869 µM) | 0.125 (≈ 0.217 µM) | ≤ 0.03 | 4 (≈ 6.95 µM) | 0.5 (≈ 0.869 µM) | ≤ 0.03 | 0.125 (≈ 0.217 µM) | 0.125 (≈ 0.217 µM) | 32 (≈ 55.6 µM) | 3.12 (≈ 5.42 µM) | 128 (≈ 222 µM) | 1 (≈ 1.74 µM) | 0.06 (≈ 0.104 µM) | ≤ 0.03 | ≤ 0.03 | ≤ 0.03 | MIC90 (Providencia rettgeri): ≤ 0.03 µg/mL; MIC90 (Pseudomonas aeruginosa): 1 µg/mL (≈ 1.74 µM); MIC90 (Klebsiella aerogenes): ≤ 0.03 µg/mL; MIC90 [16]: 2 µg/mL (≈ 3.47 µM); MIC90 (Proteus mirabilis): ≤ 0.03 µg/mL |
| Cc1ccc2c(c1)C(=O)C(=O)N2CCCOC(=O)c1cn(C2CC2)c2cc(N3CCN(CCCN4C(=O)C(=O)c5cc(C)ccc54)CC3)c(F)cc2c1=O | 64 (≈ 87.2 µM) | 64 (≈ 87.2 µM) | > 128 | 64 (≈ 87.2 µM) | 64 (≈ 87.2 µM) | 64 (≈ 87.2 µM) | 8 (≈ 10.9 µM) | 128 (≈ 174 µM) | 64 (≈ 87.2 µM) | 64 (≈ 87.2 µM) | > 128 | 32 (≈ 43.6 µM) | > 128 | 50 (≈ 68.1 µM) | 64 (≈ 87.2 µM) | > 128 | 128 (≈ 174 µM) | 32 (≈ 43.6 µM) | 64 (≈ 87.2 µM) | 8 (≈ 10.9 µM) | MIC90 (Providencia rettgeri): 128 µg/mL (≈ 174 µM); MIC90 (Pseudomonas aeruginosa): 128 µg/mL (≈ 174 µM); MIC90 (Klebsiella aerogenes): 128 µg/mL (≈ 174 µM); MIC90 [16]: 128 µg/mL (≈ 174 µM); MIC90 (Proteus mirabilis): 64 µg/mL (≈ 87.2 µM) |
| O=C1C(=O)N(CCCN2CCN(c3cc4c(cc3F)c(=O)c(C(=O)O)cn4C3CC3)CC2)c2ccccc21 | ≤ 0.03 | ≤ 0.03 | 0.25 (≈ 0.482 µM) | 1 (≈ 1.93 µM) | 1 (≈ 1.93 µM) | 0.25 (≈ 0.482 µM) | ≤ 0.03 | 8 (≈ 15.4 µM) | 1 (≈ 1.93 µM) | ≤ 0.03 | 0.25 (≈ 0.482 µM) | 0.25 (≈ 0.482 µM) | 64 (≈ 123 µM) | 0.2 (≈ 0.386 µM) | 128 (≈ 247 µM) | 1 (≈ 1.93 µM) | 0.125 (≈ 0.241 µM) | 0.03 (≈ 0.0579 µM) | 0.125 (≈ 0.241 µM) | ≤ 0.03 | MIC90 (Providencia rettgeri): 0.03 µg/mL (≈ 0.0579 µM); MIC90 (Pseudomonas aeruginosa): 1 µg/mL (≈ 1.93 µM); MIC90 (Klebsiella aerogenes): ≤ 0.03 µg/mL; MIC90 [16]: 4 µg/mL (≈ 7.71 µM); MIC90 (Proteus mirabilis): ≤ 0.03 µg/mL |
